# Laboratory results from ChEMBL document CHEMBL4130549, “Synthesis and bioactivities study of new antibacterial peptide mimics: The dialkyl cationic amphiphiles” (Eur J Med Chem, 2018).
# Calls of active or inactive are those of the source. No cut-off for these calls is given here.
# How the values were obtained:
# [1] = test system: Staphylococcus aureus; assay: Ratio of MIC for Staphylococcus aureus ATCC 29213 after 20 serial passages to MIC for Staphylococcus aureus ATCC 29213; format: functional
# In short: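 Sub-MIC serial passaging: after an initial broth microdilution MIC, cells grown at MIC/2 were transferred into a new MIC assay after each 24 h incubation, for 20 passages. MIC was plotted against days to follow resistance development. Passaging controls were norfloxacin for S. aureus and colistin for E. coli.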
# [2] = test system: Staphylococcus aureus; assay: Bactericidal activity against Staphylococcus aureus ATCC 29213 at 12 ug/ml after 6 hrs by time kill assay; format: functional, organism-based
# In short: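 Time-kill: an overnight S. aureus ATCC 29213 culture was diluted 1:10,000 in Mueller-Hinton broth and grown 2 h (early exponential) or 5 h (late exponential) at 37 °C and 225 rpm. Cells were then exposed in tubes under the same conditions. At intervals, aliquots were pelleted, resuspended in PBS, serially diluted tenfold, plated on agar overnight, and counted as CFU/mL. Biological replicates were run.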
# [3] = test system: Escherichia coli; assay: Antibacterial activity against Escherichia coli; format: functional
# In short: (§1)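 Broth microdilution per CLSI in cation-adjusted Mueller-Hinton broth; 4-6 h cultures (~10⁸ CFU/mL) diluted to ~10⁶ CFU/mL and mixed 1:1 with twofold dilutions of water-dissolved compound (256 to 0.5 µg/mL). Incubated 16-20 h at 37 °C; MIC read visually. Each concentration run in duplicate, whole experiment repeated at least twice. MRSA, KPC and NDM-1 strains were clinical isolates.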
# [4] = test system: Enterococcus faecalis; assay: Antibacterial activity against Enterococcus faecalis; format: functional; in short: as §1
# [5] = test system: Staphylococcus aureus; assay: Antibacterial activity against Staphylococcus aureus; format: functional; in short: as §1
# [6] = Hemolytic activity in sheep RBC; format: ADME, cell-based, Ovis aries, Erythrocyte; settings: sheep red blood cells (erythrocytes)
# In short: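 Sheep RBCs suspended at 5% in PBS; 150 µL added to 50 µL compound dilutions (5120 to 10 µg/mL series). Incubated 1 h at 37 °C, then centrifuged; supernatant absorbance read at 540 nm. Lysis (%) = (A−A0)/(Atotal−A0)×100, with untreated 5% RBC as A0 and 0.1% Triton X-100 as total.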
# [7] = test system: Staphylococcus aureus; assay: Antibacterial activity against methicillin-resistant Staphylococcus aureus; format: functional
compound,measurement,setting,value
CCn1cc(C(=O)O)c(=O)c2cc(F)c(N3CCNCC3)cc21 [NORFLOXACIN],Ratio,[1],256
CN[C@H](CC(C)C)C(=O)N[C@H]1C(=O)N[C@@H](CC(N)=O)C(=O)N[C@H]2C(=O)N[C@H]3C(=O)N[C@H](C(=O)N[C@H](C(=O)O)c4cc(O)cc(O)c4-c4cc3ccc4O)[C@H](O)c3ccc(c(Cl)c3)Oc3cc2cc(c3O[C@@H]2O[C@H](CO)[C@@H](O)[C@H](O)[C@H]2O[C@H]2C[C@](C)(N)[C@H](O)[C@H](C)O2)Oc2ccc(cc2Cl)[C@H]1O,Activity,[2],inactive
H-GIGKFLKKAKKFGKAFVKLLKK-NH2,MIC,[3],16 to 32 µg/mL
same,MIC,[4],64 µg/mL
same,MIC,[5],8 to 16 µg/mL
same,HC50,[6],120 µg/mL
same,MIC,[7],16 to 32 µg/mL
